Reference: ChEMBL document CHEMBL1124867, “Synthesis and antiviral activity of monofluoro and difluoro analogues of pyrimidine deoxyribonucleosides against human immunodeficiency virus (HIV-1)” (J Med Chem, 1990)

What was measured:
C8166 [1] = test: Concentration of compound that inhibits incorporation of radiolabeled amino acids by 50 %; assay type: functional; conditions: Homo sapiens, read-out: CD50 (the source's name)
How it was run: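 C8166 cells (2 × 10⁵) exposed to compound at various concentrations for 3 days, washed, then given ¹⁴C protein hydrolysate for a further 24 h. Cells harvested and washed, ¹⁴C incorporation counted by scintillation, radioactivity plotted against concentration; CD50 = concentration inhibiting label incorporation by 50%.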

C8166 [2] = test: Antiviral activity against HIV-1 (RF strain) in C8166 cells; assay type: functional, cell-based; conditions: Homo sapiens
How it was run: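 HIV-1 RF strain in C8166 cells, 3-day incubation with compound at various concentrations (highest tested 100 μM). Virus in culture medium quantified by p24 antigen-capture ELISA (primary antiserum against p24, horseradish peroxidase detection), colour read spectrophotometrically and plotted against concentration; IC50 = concentration reducing virus levels by 50%.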

SMILES	CC50 (C8166 [1]) [µM]	IC50 (C8166 [2]) [µM]
Nc1ccn(C2OC(CO)C(F)C2F)c(=O)n1 (configuration not stated)	> 100	10
O=c1ccn(C2OC(CO)CC2F)c(=O)[nH]1 (configuration not stated)	–	> 100
Nc1ccn([C@@H]2O[C@H](CO)C[C@@H]2F)c(=O)n1	500	0.7
Nc1ccn(C2OC(CO)CC2F)c(=O)n1 (configuration not stated)	–	> 100
O=c1ccn(C2OC(CO)C(F)C2F)c(=O)[nH]1 (configuration not stated)	–	> 100
Nc1nc(=O)n(C2OC(CO)CC2F)cc1F (configuration not stated)	–	> 100
Cc1cn([C@H]2C[C@H](N=[N+]=[N-])[C@@H](CO)O2)c(=O)[nH]c1=O [ZIDOVUDINE]	> 1000	0.0085
Nc1ccn([C@@H]2O[C@H](CO)C=C2F)c(=O)n1	30	10
Cc1cn([C@@H]2O[C@H](CO)C=C2F)c(=O)[nH]c1=O	> 1000	100
O=c1ccn(C2OC(CO)C=C2F)c(=O)[nH]1 (configuration not stated)	–	> 100
Nc1ccn([C@H]2CC[C@@H](CO)O2)c(=O)n1 [ZALCITABINE]	1000	0.125
